The record followed here is ChEMBL document CHEMBL5356993, “Novel pyrazolo[3,4-d]pyrimidine derivatives: design, synthesis, anticancer evaluation, VEGFR-2 inhibition, and antiangiogenic activity” (RSC Med Chem, 2023).

One test concerns HCT-15. Description: Antiproliferative activity against human HCT-15 cells assessed as cell growth inhibition at 10 uM incubated for 48 hrs by SRB assay relative to control. It is filed as functional. The conditions noted are these: read-out: GI. On the technique in general: In SRB staining, fixed cells bind dye roughly in proportion to their protein.
As for `Cc1nc2c(cnn2-c2ccccc2)c(=O)n1-c1ccc(N2C(=O)C=CC2=O)cc1`, the inhibition of growth at 10 µM is below 15%.

With `Cc1nc2c(cnn2-c2ccccc2)c(=O)n1-c1ccc(NC(=O)c2ccco2)cc1`, the inhibition of growth at 10 µM is below 15%.

Another test relates to UACC-62. Nature of the test: Antiproliferative activity against human UACC-62 cells assessed as cell growth inhibition at 10 uM incubated for 48 hrs by SRB assay relative to control. It is filed as functional. The settings on record: read-out: GI. Put shortly:
(§1)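 Cells pre-incubated 24 h at 37°C, 5% CO2, then exposed to compound (DMSO stock diluted in medium with 50 µg/mL gentamicin) for 48 h. Adherent cells fixed with cold TCA (final 10%, 60 min, 4°C); suspension cells fixed with 16% TCA final. Stained with 0.4% SRB in 1% acetic acid for 10 min, dye solubilized in 10 mM Trizma base, absorbance read at 515 nm. Growth calculated against time-zero and untreated control plates.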
As to `Cc1nc2c(cnn2-c2ccccc2)c(=O)n1-c1ccc(N2C(=O)C=CC2=O)cc1`, the inhibition of growth at 10 µM is below 15%.

On to `Cc1nc2c(cnn2-c2ccccc2)c(=O)n1-c1ccc(NC(=O)c2ccco2)cc1`, for which the inhibition of growth at 10 µM was found to be 16.6%.

A further test deals with OVCAR-4. Description: Antiproliferative activity against human OVCAR-4 cells assessed as cell growth inhibition at 10 uM incubated for 48 hrs by SRB assay relative to control. The class given is functional. The settings on record: read-out: GI.
As for `Cc1nc2c(cnn2-c2ccccc2)c(=O)n1-c1ccc(N2C(=O)C=CC2=O)cc1`, the inhibition of growth at 10 µM was below 15%.

As to `Cc1nc2c(cnn2-c2ccccc2)c(=O)n1-c1ccc(NC(=O)c2ccco2)cc1`, the inhibition of growth at 10 µM was 21.2%.

Another test has as its system HCT-116. Description: Antiproliferative activity against human HCT-116 cells assessed as cell growth inhibition at 10 uM incubated for 48 hrs by SRB assay relative to control. It is filed as functional. The conditions noted are these: read-out: GI.
For the molecule `Cc1nc2c(cnn2-c2ccccc2)c(=O)n1-c1ccc(N2C(=O)C=CC2=O)cc1`, the inhibition of growth at 10 µM is below 15%.

As for `Cc1nc2c(cnn2-c2ccccc2)c(=O)n1-c1ccc(NC(=O)c2ccco2)cc1`, the inhibition of growth at 10 µM was below 15%.

For the next test, the system named is HL-60(TB). Nature of the test: Antiproliferative activity against human HL-60(TB) cells assessed as cell growth inhibition at 10 uM incubated for 48 hrs by SRB assay relative to control. The class given is functional. The settings on record: read-out: GI. Put shortly:
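Cells were plated at […] cells/well and preincubated 24 h at 37°C, 5% CO2, with time-zero plates TCA-fixed. Compound was diluted from DMSO stock in medium with 50 µg/mL gentamicin, then exposed for 48 h. Settled suspension cells were fixed with 80% TCA (final 16%), stained with 0.4% SRB and solubilized in 10 mM Trizma, A515. Growth was taken relative to Tz and control.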
Consider `Cc1nc2c(cnn2-c2ccccc2)c(=O)n1-c1ccc(N2C(=O)C=CC2=O)cc1`, for which the inhibition of growth at 10 µM was below 15%.

Turning to `Cc1nc2c(cnn2-c2ccccc2)c(=O)n1-c1ccc(NC(=O)c2ccco2)cc1`, the inhibition of growth at 10 µM is 19.8%.

The subject of another test is 786-0. Description: Antiproliferative activity against human 786-0 cells assessed as cell growth inhibition at 10 uM incubated for 48 hrs by SRB assay relative to control. The class given is functional. The settings on record: read-out: GI.
On to `Cc1nc2c(cnn2-c2ccccc2)c(=O)n1-c1ccc(N2C(=O)C=CC2=O)cc1`, for which the inhibition of growth at 10 µM was below 15%.

`Cc1nc2c(cnn2-c2ccccc2)c(=O)n1-c1ccc(NC(=O)c2ccco2)cc1`: the inhibition of growth at 10 µM was below 15%.

Another test relates to NCI-H23. Description: Antiproliferative activity against human NCI-H23 cells assessed as cell growth inhibition at 10 uM incubated for 48 hrs by SRB assay relative to control. It is filed as functional. The settings on record: read-out: GI.
For the molecule `Cc1nc2c(cnn2-c2ccccc2)c(=O)n1-c1ccc(N2C(=O)C=CC2=O)cc1`, the inhibition of growth at 10 µM is below 15%.

As for `Cc1nc2c(cnn2-c2ccccc2)c(=O)n1-c1ccc(NC(=O)c2ccco2)cc1`, the inhibition of growth at 10 µM was below 15%.

Another test deals with NCI-H460. Nature of the test: Antiproliferative activity against human NCI-H460 cells assessed as cell growth inhibition at 10 uM incubated for 48 hrs by SRB assay relative to control. It is filed as functional. The conditions noted are these: read-out: GI.
On to `Cc1nc2c(cnn2-c2ccccc2)c(=O)n1-c1ccc(N2C(=O)C=CC2=O)cc1`, for which the inhibition of growth at 10 µM is below 15%.

On to `Cc1nc2c(cnn2-c2ccccc2)c(=O)n1-c1ccc(NC(=O)c2ccco2)cc1`, for which the inhibition of growth at 10 µM was below 15%.

For another test, the system named is T47D. Description: Antiproliferative activity against human T47D cells assessed as cell growth inhibition at 10 uM incubated for 48 hrs by SRB assay relative to control. It is filed as functional. The conditions noted are these: read-out: GI. Put shortly: as §1
On to `Cc1nc2c(cnn2-c2ccccc2)c(=O)n1-c1ccc(N2C(=O)C=CC2=O)cc1`, for which the inhibition of growth at 10 µM is below 15%.

Take `Cc1nc2c(cnn2-c2ccccc2)c(=O)n1-c1ccc(NC(=O)c2ccco2)cc1`: the inhibition of growth at 10 µM was determined as 34%.

Another test deals with SK-MEL-5. Description: Antiproliferative activity against human SK-MEL-5 cells assessed as cell growth inhibition at 10 uM incubated for 48 hrs by SRB assay relative to control. The settings on record: read-out: GI. The class given is functional. The gist of the method: (§2)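 Cells plated in 96-well plates at […] cells/well and preincubated 24 h at 37 °C, 5% CO2. Time-zero plates were TCA-fixed. Compound was diluted in medium with 50 µg/mL gentamicin and cells exposed for 48 h. Adherent cells fixed with 10% final TCA; suspension cells with 16% final TCA. Plates stained with 0.4% SRB in 1% acetic acid, dye solubilized in 10 mM Trizma, absorbance read at 515 nm. Percent growth calculated against time-zero and control.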
For `Cc1nc2c(cnn2-c2ccccc2)c(=O)n1-c1ccc(N2C(=O)C=CC2=O)cc1`, the inhibition of growth at 10 µM was below 15%.

Regarding `Cc1nc2c(cnn2-c2ccccc2)c(=O)n1-c1ccc(NC(=O)c2ccco2)cc1`, the inhibition of growth at 10 µM turned out to be 23.1%.

A further test has as its system SW-620. Nature of the test: Antiproliferative activity against human SW620 cells assessed as cell growth inhibition at 10 uM incubated for 48 hrs by SRB assay relative to control. It is filed as functional. The settings on record: read-out: GI. The gist of the method:
as §1
With `Cc1nc2c(cnn2-c2ccccc2)c(=O)n1-c1ccc(N2C(=O)C=CC2=O)cc1`, the inhibition of growth at 10 µM was below 15%.

In the case of `Cc1nc2c(cnn2-c2ccccc2)c(=O)n1-c1ccc(NC(=O)c2ccco2)cc1`, the inhibition of growth at 10 µM is below 15%.

Another test concerns MDA-MB-435. Nature of the test: Antiproliferative activity against human MDA-MB-435 cells assessed as cell growth inhibition at 10 uM incubated for 48 hrs by SRB assay relative to control. It is filed as functional. The conditions noted are these: read-out: GI.
With `Cc1nc2c(cnn2-c2ccccc2)c(=O)n1-c1ccc(N2C(=O)C=CC2=O)cc1`, the inhibition of growth at 10 µM is below 15%.

For `Cc1nc2c(cnn2-c2ccccc2)c(=O)n1-c1ccc(NC(=O)c2ccco2)cc1`, the inhibition of growth at 10 µM was below 15%.

A further test concerns LOX IMVI. Nature of the test: Antiproliferative activity against human LOX IMVI cells assessed as cell growth inhibition at 10 uM incubated for 48 hrs by SRB assay relative to control. The class given is functional. The conditions noted are these: read-out: GI.
In the case of `Cc1nc2c(cnn2-c2ccccc2)c(=O)n1-c1ccc(N2C(=O)C=CC2=O)cc1`, the inhibition of growth at 10 µM was below 15%.

`Cc1nc2c(cnn2-c2ccccc2)c(=O)n1-c1ccc(NC(=O)c2ccco2)cc1`: the inhibition of growth at 10 µM is below 15%.

For another test, the system named is SF-539. Description: Antiproliferative activity against human SF-539 cells assessed as cell growth inhibition at 10 uM incubated for 48 hrs by SRB assay relative to control. The conditions noted are these: read-out: GI. The class given is functional. Put shortly: as §2
Consider `Cc1nc2c(cnn2-c2ccccc2)c(=O)n1-c1ccc(N2C(=O)C=CC2=O)cc1`, for which the inhibition of growth at 10 µM is below 15%.

Take `Cc1nc2c(cnn2-c2ccccc2)c(=O)n1-c1ccc(NC(=O)c2ccco2)cc1`: the inhibition of growth at 10 µM is below 15%.

The next test relates to CCRF-CEM. Description: Antiproliferative activity against human CCRF-CEM cells assessed as cell growth inhibition at 10 uM incubated for 48 hrs by SRB assay relative to control. The conditions noted are these: read-out: GI. The class given is functional. The gist of the method:
as §2
As to `Cc1nc2c(cnn2-c2ccccc2)c(=O)n1-c1ccc(N2C(=O)C=CC2=O)cc1`, the inhibition of growth at 10 µM amounted to 32.2%.

`Cc1nc2c(cnn2-c2ccccc2)c(=O)n1-c1ccc(NC(=O)c2ccco2)cc1`: the inhibition of growth at 10 µM worked out at 23.6%.

The next test deals with M14. Nature of the test: Antiproliferative activity against human M14 cells assessed as cell growth inhibition at 10 uM incubated for 48 hrs by SRB assay relative to control. The conditions noted are these: read-out: GI. The class given is functional. The gist of the method: as §2
For `Cc1nc2c(cnn2-c2ccccc2)c(=O)n1-c1ccc(N2C(=O)C=CC2=O)cc1`, the inhibition of growth at 10 µM is below 15%.

On to `Cc1nc2c(cnn2-c2ccccc2)c(=O)n1-c1ccc(NC(=O)c2ccco2)cc1`, for which the inhibition of growth at 10 µM was below 15%.

The test system of a further test is TK-10. Description: Antiproliferative activity against human TK-10 cells assessed as cell growth inhibition at 10 uM incubated for 48 hrs by SRB assay relative to control. It is filed as functional. The settings on record: read-out: GI. The gist of the method: as §1
For `Cc1nc2c(cnn2-c2ccccc2)c(=O)n1-c1ccc(N2C(=O)C=CC2=O)cc1`, the inhibition of growth at 10 µM was below 15%.

With `Cc1nc2c(cnn2-c2ccccc2)c(=O)n1-c1ccc(NC(=O)c2ccco2)cc1`, the inhibition of growth at 10 µM is below 15%.

The subject of another test is HCC 2998. Description: Antiproliferative activity against human HCC 2998 cells assessed as cell growth inhibition at 10 uM incubated for 48 hrs by SRB assay relative to control. The class given is functional. The conditions noted are these: read-out: GI.
In the case of `Cc1nc2c(cnn2-c2ccccc2)c(=O)n1-c1ccc(N2C(=O)C=CC2=O)cc1`, the inhibition of growth at 10 µM was below 15%.

For `Cc1nc2c(cnn2-c2ccccc2)c(=O)n1-c1ccc(NC(=O)c2ccco2)cc1`, the inhibition of growth at 10 µM was below 15%.

The subject of a further test is NCI-H522. Nature of the test: Antiproliferative activity against human NCI-H522 cells assessed as cell growth inhibition at 10 uM incubated for 48 hrs by SRB assay relative to control. It is filed as functional. The conditions noted are these: read-out: GI. Put shortly:
as §2
In the case of `Cc1nc2c(cnn2-c2ccccc2)c(=O)n1-c1ccc(N2C(=O)C=CC2=O)cc1`, the inhibition of growth at 10 µM is below 15%.

Turning to `Cc1nc2c(cnn2-c2ccccc2)c(=O)n1-c1ccc(NC(=O)c2ccco2)cc1`, the inhibition of growth at 10 µM is below 15%.

Another test has as its system K562. Nature of the test: Antiproliferative activity against human K562 cells assessed as cell growth inhibition at 10 uM incubated for 48 hrs by SRB assay relative to control. It is filed as functional. The settings on record: read-out: GI.
Regarding `Cc1nc2c(cnn2-c2ccccc2)c(=O)n1-c1ccc(N2C(=O)C=CC2=O)cc1`, the inhibition of growth at 10 µM is below 15%.

`Cc1nc2c(cnn2-c2ccccc2)c(=O)n1-c1ccc(NC(=O)c2ccco2)cc1`: the inhibition of growth at 10 µM was 30.1%.

A further test concerns EKVX. Nature of the test: Antiproliferative activity against human EKVX cells assessed as cell growth inhibition at 10 uM incubated for 48 hrs by SRB assay relative to control. It is filed as functional. The settings on record: read-out: GI.
As for `Cc1nc2c(cnn2-c2ccccc2)c(=O)n1-c1ccc(N2C(=O)C=CC2=O)cc1`, the inhibition of growth at 10 µM was below 15%.

Turning to `Cc1nc2c(cnn2-c2ccccc2)c(=O)n1-c1ccc(NC(=O)c2ccco2)cc1`, the inhibition of growth at 10 µM worked out at 26.9%.

In the next test the test system is HOP-62. Nature of the test: Antiproliferative activity against human HOP-62 cells assessed as cell growth inhibition at 10 uM incubated for 48 hrs by SRB assay relative to control. The class given is functional. The settings on record: read-out: GI.
`Cc1nc2c(cnn2-c2ccccc2)c(=O)n1-c1ccc(N2C(=O)C=CC2=O)cc1`: the inhibition of growth at 10 µM was below 15%.

With `Cc1nc2c(cnn2-c2ccccc2)c(=O)n1-c1ccc(NC(=O)c2ccco2)cc1`, the inhibition of growth at 10 µM was below 15%.

A further test relates to A498. Description: Antiproliferative activity against human A498 cells assessed as cell growth inhibition at 10 uM incubated for 48 hrs by SRB assay relative to control. The class given is functional. The conditions noted are these: read-out: GI. Put shortly: as §2
Turning to `Cc1nc2c(cnn2-c2ccccc2)c(=O)n1-c1ccc(N2C(=O)C=CC2=O)cc1`, the inhibition of growth at 10 µM was below 15%.

Consider `Cc1nc2c(cnn2-c2ccccc2)c(=O)n1-c1ccc(NC(=O)c2ccco2)cc1`, for which the inhibition of growth at 10 µM was below 15%.
